Results taken from ChEMBL document CHEMBL4706507, “Chromones bearing amino acid residues: Easily accessible and potent inhibitors of the breast cancer resistance protein ABCG2” (Eur J Med Chem, 2020).

What was measured:
ABCB1 [1] = molecular target: T1, ABCB1 (Homo sapiens, UniProt P08183); test: Inhibition of ABCB1 (unknown origin) expressed in NIH/3T3 cells assessed as maximal inhibition at 1 uM by FACS based flow cytometry
ABCC1 (MRP1) [2] = molecular target: T2, ABCC1 (MRP1) (Homo sapiens, UniProt P33527); test: Inhibition of ABCC1 (unknown origin) expressed in Flp-In-293 cells assessed as maximal inhibition at 1 uM by FACS based flow cytometry
T2 sequence (P33527 whole entry): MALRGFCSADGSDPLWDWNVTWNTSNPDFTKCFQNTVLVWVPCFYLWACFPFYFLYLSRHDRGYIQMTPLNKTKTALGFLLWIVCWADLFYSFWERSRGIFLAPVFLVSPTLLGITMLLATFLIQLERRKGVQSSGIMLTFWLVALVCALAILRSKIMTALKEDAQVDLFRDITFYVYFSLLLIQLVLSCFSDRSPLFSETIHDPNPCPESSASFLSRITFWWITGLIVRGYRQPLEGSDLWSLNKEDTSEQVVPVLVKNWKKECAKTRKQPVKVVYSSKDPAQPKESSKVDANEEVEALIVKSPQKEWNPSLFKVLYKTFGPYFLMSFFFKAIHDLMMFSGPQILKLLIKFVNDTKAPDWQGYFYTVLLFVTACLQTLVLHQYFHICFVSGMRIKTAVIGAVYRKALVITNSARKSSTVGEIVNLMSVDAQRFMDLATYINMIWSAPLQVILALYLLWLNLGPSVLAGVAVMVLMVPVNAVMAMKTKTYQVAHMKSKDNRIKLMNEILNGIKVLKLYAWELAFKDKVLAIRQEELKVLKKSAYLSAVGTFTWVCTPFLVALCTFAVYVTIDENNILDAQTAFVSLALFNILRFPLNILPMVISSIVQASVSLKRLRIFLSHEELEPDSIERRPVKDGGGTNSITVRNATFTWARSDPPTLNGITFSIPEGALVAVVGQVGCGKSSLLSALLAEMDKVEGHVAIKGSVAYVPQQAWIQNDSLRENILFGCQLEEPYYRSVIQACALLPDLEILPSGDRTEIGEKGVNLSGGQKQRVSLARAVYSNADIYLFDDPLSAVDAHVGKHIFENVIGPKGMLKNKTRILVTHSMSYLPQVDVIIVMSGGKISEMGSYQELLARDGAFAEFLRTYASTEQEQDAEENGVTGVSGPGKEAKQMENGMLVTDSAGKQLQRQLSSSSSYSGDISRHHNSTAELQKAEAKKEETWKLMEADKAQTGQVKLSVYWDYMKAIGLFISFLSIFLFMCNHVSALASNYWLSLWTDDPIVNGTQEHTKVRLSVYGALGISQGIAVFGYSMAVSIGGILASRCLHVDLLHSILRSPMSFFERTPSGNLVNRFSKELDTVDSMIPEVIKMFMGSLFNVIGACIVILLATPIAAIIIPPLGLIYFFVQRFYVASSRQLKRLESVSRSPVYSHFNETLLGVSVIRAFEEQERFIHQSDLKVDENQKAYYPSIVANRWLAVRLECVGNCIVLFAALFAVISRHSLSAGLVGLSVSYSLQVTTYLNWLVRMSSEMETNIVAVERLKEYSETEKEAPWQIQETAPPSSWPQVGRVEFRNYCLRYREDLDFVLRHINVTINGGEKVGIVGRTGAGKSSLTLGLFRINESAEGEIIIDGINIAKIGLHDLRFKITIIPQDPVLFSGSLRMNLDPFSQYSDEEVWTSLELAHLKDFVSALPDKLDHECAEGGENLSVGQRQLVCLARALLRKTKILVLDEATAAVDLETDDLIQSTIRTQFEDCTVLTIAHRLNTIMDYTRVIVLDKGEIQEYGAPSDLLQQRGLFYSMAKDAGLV

[3] = molecular target: T3, Broad substrate specificity ATP-binding cassette transporter ABCG2 (Homo sapiens, UniProt Q9UNQ0); test: (§1) Inhibition of ABCG2 (unknown origin) in HEK293 cells assessed as maximal inhibition of mitoxantrone efflux at 1 uM by fluorescence based flow cytometry relative to control; format: cell-based; settings: hek293, 1 µM
T3 sequence (Q9UNQ0 whole entry): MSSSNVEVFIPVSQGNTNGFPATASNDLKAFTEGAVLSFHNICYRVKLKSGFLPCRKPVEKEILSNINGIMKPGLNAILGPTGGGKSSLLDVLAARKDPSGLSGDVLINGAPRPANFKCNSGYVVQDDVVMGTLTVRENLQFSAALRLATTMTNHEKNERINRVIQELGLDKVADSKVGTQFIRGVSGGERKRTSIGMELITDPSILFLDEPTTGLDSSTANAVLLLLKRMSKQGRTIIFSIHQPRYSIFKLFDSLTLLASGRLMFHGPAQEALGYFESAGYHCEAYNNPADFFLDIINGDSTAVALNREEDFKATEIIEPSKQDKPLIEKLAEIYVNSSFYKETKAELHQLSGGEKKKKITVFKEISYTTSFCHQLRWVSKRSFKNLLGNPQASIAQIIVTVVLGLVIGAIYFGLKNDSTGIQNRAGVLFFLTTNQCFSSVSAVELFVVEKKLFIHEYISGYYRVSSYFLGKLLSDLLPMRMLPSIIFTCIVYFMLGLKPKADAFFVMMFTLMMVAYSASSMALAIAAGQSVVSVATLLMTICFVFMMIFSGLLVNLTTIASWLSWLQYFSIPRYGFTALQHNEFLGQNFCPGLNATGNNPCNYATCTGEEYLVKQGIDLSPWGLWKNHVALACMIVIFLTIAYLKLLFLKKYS
In short: (§2)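 Efflux assay in HEK293-ABCG2 cells, with parental HEK293 cells as negative control. Cells seeded at 5×10^4/well overnight, then given compound plus 4 µM mitoxantrone (0.5% DMSO) for 30 min at 37 °C. Cells washed, trypsinized and resuspended in cold DPBS with 2% BSA.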

[4] = molecular target: T3, Broad substrate specificity ATP-binding cassette transporter ABCG2; test: Inhibition of ABCG2 (unknown origin) in HEK293 cells assessed as maximal inhibition of mitoxantrone efflux by fluorescence based flow cytometry; format: cell-based
In short: as §2

ABCC1 (MRP1) [5] = molecular target: T2, ABCC1 (MRP1); test: Inhibition of ABCC1 (unknown origin) expressed in Flp-In-293 cells assessed as maximal inhibition at 10 uM by FACS based flow cytometry
[6] = molecular target: T3, Broad substrate specificity ATP-binding cassette transporter ABCG2; test: Inhibition of ABCG2 (unknown origin) expressed in HEK293 cells assessed as maximal inhibition at 1 uM by FACS based flow cytometry; settings: hek293, 1 µM
[7] = Cytotoxicity against human HEK293 cells assessed as cell viability at 20 uM measured after 72 hrs by MTT assay; format: cell-based; settings: read-out: Activity
ABCB1 [8] = molecular target: T1, ABCB1; test: Inhibition of ABCB1 (unknown origin) expressed in NIH/3T3 cells assessed as maximal inhibition at 10 uM by FACS based flow cytometry
[9] = Cytotoxicity against human HEK293 cells assessed as cell viability at 10 uM measured after 72 hrs by MTT assay; format: cell-based; settings: read-out: Activity
ABCG2 = molecular target: T4, ABCG2 (Homo sapiens, UniProt Q9UNQ0); test: as §1; format: cell-based; settings: HEK293 cells with ABCG2, probe mitoxantrone, read-out: Imax
T4 sequence (Q9UNQ0 whole entry): T3 sequence (Q9UNQ0 whole entry)
In short: as §2

T1 sequence (P08183 whole entry): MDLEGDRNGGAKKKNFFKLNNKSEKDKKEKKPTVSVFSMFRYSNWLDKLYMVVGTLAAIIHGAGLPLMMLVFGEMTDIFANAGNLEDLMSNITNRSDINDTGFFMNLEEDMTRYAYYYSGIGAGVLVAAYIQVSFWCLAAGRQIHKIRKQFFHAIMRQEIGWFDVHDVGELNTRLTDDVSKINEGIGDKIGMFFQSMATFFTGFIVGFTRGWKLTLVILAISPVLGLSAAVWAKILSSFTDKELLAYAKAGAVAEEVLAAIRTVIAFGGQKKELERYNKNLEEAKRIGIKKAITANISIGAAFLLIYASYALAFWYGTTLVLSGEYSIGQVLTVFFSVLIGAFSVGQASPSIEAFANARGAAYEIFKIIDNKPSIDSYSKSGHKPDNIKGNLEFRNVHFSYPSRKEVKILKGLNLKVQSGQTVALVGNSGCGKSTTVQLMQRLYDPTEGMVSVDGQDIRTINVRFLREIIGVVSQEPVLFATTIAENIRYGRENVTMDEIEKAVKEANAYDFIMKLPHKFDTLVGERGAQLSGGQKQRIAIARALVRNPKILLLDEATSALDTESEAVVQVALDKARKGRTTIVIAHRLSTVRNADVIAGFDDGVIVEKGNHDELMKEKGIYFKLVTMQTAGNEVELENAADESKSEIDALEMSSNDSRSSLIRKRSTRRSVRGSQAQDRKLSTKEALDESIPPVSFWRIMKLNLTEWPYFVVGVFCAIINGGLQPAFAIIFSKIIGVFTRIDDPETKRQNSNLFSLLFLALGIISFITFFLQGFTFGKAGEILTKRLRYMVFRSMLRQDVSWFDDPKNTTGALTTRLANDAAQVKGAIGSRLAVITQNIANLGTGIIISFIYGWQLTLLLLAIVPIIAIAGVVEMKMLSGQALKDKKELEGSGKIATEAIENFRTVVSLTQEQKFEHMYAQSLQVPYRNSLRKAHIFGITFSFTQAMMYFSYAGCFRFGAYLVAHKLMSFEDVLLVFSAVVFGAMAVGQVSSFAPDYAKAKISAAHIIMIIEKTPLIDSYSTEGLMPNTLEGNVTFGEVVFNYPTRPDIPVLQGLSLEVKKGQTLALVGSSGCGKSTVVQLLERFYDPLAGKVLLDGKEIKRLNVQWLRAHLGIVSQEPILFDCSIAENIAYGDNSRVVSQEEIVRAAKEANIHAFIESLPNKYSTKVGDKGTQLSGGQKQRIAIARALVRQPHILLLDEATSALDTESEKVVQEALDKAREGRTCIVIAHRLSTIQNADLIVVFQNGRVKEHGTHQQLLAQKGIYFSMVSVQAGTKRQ

## CC[C@@H](C)[C@H](NC(=O)c1cc(=O)c2c(OCc3ccccc3Br)cccc2o1)C(=O)N[C@@H](CC(C)C)C(=O)OC
ABCB1 [1]
  inhibition at 1 µM: 2%
ABCC1 (MRP1) [2]
  inhibition at 1 µM: 10%
[3]
  Imax: 83%
[4]
  EC50: 70 nM
ABCC1 (MRP1) [5]
  inhibition at 10 µM: 13%
[6]
  inhibition (INH): 83%
[7]
  viability at 72 h, 20 µM: 104%
ABCB1 [8]
  inhibition at 10 µM: 2%

## CC[C@@H](C)[C@H](NC(=O)c1cc(=O)c2c(OCc3ccc(Br)cc3)cccc2o1)C(=O)N[C@@H](CC(C)C)C(=O)OC
ABCB1 [1]
  inhibition at 1 µM: 4%
ABCC1 (MRP1) [2]
  inhibition at 1 µM: 11%
[3]
  Imax: 52%
[4]
  EC50: 110 nM
[6]
  inhibition (INH): 52%
[7]
  viability at 72 h, 20 µM: 101%
ABCB1 [8]
  inhibition at 10 µM: 6%

## COC(=O)[C@@H](NC(=O)c1cc(=O)c2c(OCc3ccccc3Br)cccc2o1)C(C)C
ABCB1 [1]
  inhibition at 1 µM: 8%
ABCC1 (MRP1) [2]
  inhibition at 1 µM: 13%
[3]
  Imax: 87%
[4]
  EC50: 50 nM
[9]
  viability at 72 h, 10 µM: 76%
[6]
  inhibition (INH): 87%
ABCB1 [8]
  inhibition at 10 µM: 7%

## COC(=O)[C@H](CC(C)C)NC(=O)c1cc(=O)c2c(OCc3ccccc3Br)cccc2o1
ABCB1 [1]
  inhibition at 1 µM: 7%
ABCC1 (MRP1) [2]
  inhibition at 1 µM: 20%
[3]
  Imax: 115%
[4]
  EC50: 140 nM
[9]
  viability at 72 h, 10 µM: 87%
[6]
  inhibition (INH): 115%
ABCB1 [8]
  inhibition at 10 µM: 5%

## COC(=O)[C@@H](Cc1c[nH]c2ccccc12)NC(=O)c1cc(=O)c2c(OCc3ccc(Br)cc3)cccc2o1
ABCB1 [1]
  inhibition at 1 µM: 7%
ABCC1 (MRP1) [2]
  inhibition at 1 µM: 11.9%
[3]
  Imax: 85%
[4]
  EC50: 290 nM
[9]
  viability at 72 h, 10 µM: 102%
[6]
  inhibition (INH): 85%
ABCB1 [8]
  inhibition at 10 µM: 6%

## COC(=O)[C@H](Cc1c[nH]c2ccccc12)NC(=O)c1cc(=O)c2c(OCc3ccc(Br)cc3)cccc2o1
ABCB1 [1]
  inhibition at 1 µM: 7%
ABCC1 (MRP1) [2]
  inhibition at 1 µM: 10.3%
[3]
  Imax: 96%
[4]
  EC50: 480 nM
[9]
  viability at 72 h, 10 µM: 77%
[6]
  inhibition (INH): 96%
ABCB1 [8]
  inhibition at 10 µM: 6%

## CC[C@@H](C)[C@H](NC(=O)c1cc(=O)c2c(OCc3ccccc3Br)cccc2o1)C(=O)OC
ABCC1 (MRP1) [2]
  inhibition at 1 µM: 5%
[3]
  Imax: 78%
[4]
  EC50: 100 nM
[6]
  inhibition (INH): 78%

## CC[C@@H](C)[C@H](NC(=O)c1cc(=O)c2c(OCc3ccc(Br)cc3)cccc2o1)C(=O)N[C@H](C(=O)OC)C(C)C
ABCB1 [1]
  inhibition at 1 µM: 2%
ABCC1 (MRP1) [2]
  inhibition at 1 µM: 12%
[3]
  Imax: 72%
[4]
  EC50: 250 nM
[6]
  inhibition (INH): 72%
[7]
  viability at 72 h, 20 µM: 89%
ABCB1 [8]
  inhibition at 10 µM: 11%

## COC(=O)[C@H](Cc1ccccc1)NC(=O)c1cc(=O)c2c(OCc3ccccc3Br)cccc2o1
ABCB1 [1]
  inhibition at 1 µM: 5%
ABCC1 (MRP1) [2]
  inhibition at 1 µM: 26%
[4]
  EC50: 100 nM
[9]
  viability at 72 h, 10 µM: 82%
ABCB1 [8]
  inhibition at 10 µM: 6%

## CC[C@@H](C)[C@H](NC(=O)c1cc(=O)c2c(OCc3ccc(Br)cc3)cccc2o1)C(=O)OC
ABCG2
  Emax at 1 µM: 115%
[4]
  EC50: 590 nM

## COC(=O)[C@H](Cc1ccccc1)NC(=O)c1cc(=O)c2c(OCc3ccc(Br)cc3)cccc2o1
ABCB1 [1]
  inhibition at 1 µM: 6%
ABCC1 (MRP1) [2]
  inhibition at 1 µM: 23%
[4]
  EC50: 270 nM
[9]
  viability at 72 h, 10 µM: 84%
ABCB1 [8]
  inhibition at 10 µM: 7%

## COC(=O)[C@H](Cc1c[nH]c2ccccc12)NC(=O)c1cc(=O)c2c(OCc3ccccc3Br)cccc2o1
ABCB1 [1]
  inhibition at 1 µM: 7%
ABCC1 (MRP1) [2]
  inhibition at 1 µM: 23%
[3]
  Imax: 94%
[4]
  EC50: 600 nM
[9]
  viability at 72 h, 10 µM: 88%
[6]
  inhibition (INH): 94%
ABCB1 [8]
  inhibition at 10 µM: 5%

## CC[C@@H](C)[C@H](NC(=O)c1cc(=O)c2c(OCc3ccccc3Br)cccc2o1)C(=O)N[C@H](C(=O)OC)C(C)C
ABCB1 [1]
  inhibition at 1 µM: 0%
ABCC1 (MRP1) [2]
  inhibition at 1 µM: 11%
[3]
  Imax: 85%
[4]
  EC50: 70 nM
[6]
  inhibition (INH): 85%
[7]
  viability at 72 h, 20 µM: 102%
ABCB1 [8]
  inhibition at 10 µM: 0%
